Measurements of several laboratories.
Compare with care: the assays were run in different laboratories.
Target: Mitogen-activated protein kinase kinase kinase 1 (MAP3K1, Homo sapiens, UniProt Q13233)

SMILES	test	conditions	remaining binding [%]
FC(F)(F)Oc1cccc(-c2cnc3ccc(-c4ccncc4)nn23)c1	cell-free assay, competition with immobilised ligand	5 µM	80
CSc1cccnc1N1CCN(Cc2nc3ccccc3[nH]2)CC1	cell-free assay, competition with immobilised ligand	1 µM	70
CNC(=O)[C@@H]1CC[C@@H](n2c(-c3ccc4cnccc4c3)nc3ccc(C(=O)NCc4cccc(C(N)=O)c4)cc32)C1	binding, competition with immobilised ligand	1 µM	95
CCN1CCN(Cc2ccc(C(=O)Nc3ccc(C)c(Oc4ccc5c(c4)CC(=O)N5)c3)cc2C(F)(F)F)CC1	binding, competition with immobilised ligand	1 µM	100
O=C1NC(c2ccccn2)Sc2ccccc21 (stereo not shown)	cell-free assay, competition with immobilised ligand	1 µM	55
C[C@H]1CCN(c2nccc(-c3cnn4ncccc34)n2)C1	binding	1 µM	83
Cc1cc(-n2nc(Cc3cc(F)cc(C(F)(F)F)c3)nc2C)ccc1C(N)=O	cell-free assay, competition with immobilised ligand	1 µM	100
Cc1cnc(Nc2ccc(C(=O)N3CCC(N4CCCC4)CC3)cc2)nc1-c1cc2ccccc2s1	binding, competition with immobilised ligand	1 µM	70
CO[C@@H](C)c1c(Nc2ccc([C@H](N(C)C(=O)C3CCS(=O)(=O)CC3)C(F)(F)F)cc2)cnc2cc(Cl)nn12	cell-free assay, competition with immobilised ligand	1 µM	100
O=C(NCCCN1CCOCC1)c1ccc(Nc2ncc(Cl)c(-c3ccc(Cl)s3)n2)cc1	binding, competition with immobilised ligand	1 µM	100
CNC(=O)c1ccc(Nc2ncc(C(F)(F)F)c(NCc3nccnc3N(C)S(C)(=O)=O)n2)cc1	cell-free assay, competition with immobilised ligand	0.1 µM	100
Cc1cnn2ncc(-c3ccnc(N(C)C)n3)c2c1	binding	1 µM	91
C[C@@H](c1ccc(-n2cnc3c(N)ncnc32)cc1)N1CCc2nn(C)c(Cc3ccccc3)c2C1=O	binding, competition with immobilised ligand	0.1 µM	60
O=C(c1ccc(Nc2ncc(Cl)c(-c3ccc(Cl)s3)n2)cc1)N1CCC(N2CCCC2)CC1	binding, competition with immobilised ligand	1 µM	90
CN(CCCC(F)(F)F)c1nccc(-c2cnn3ncccc23)n1	binding	1 µM	75
CCCOc1ccc([C@@H]2[C@@H](C(=O)O)[C@H](c3ccc4c(c3)OCO4)CN2CC(=O)Nc2c(CC)cccc2CC)cc1	cell-free assay, competition with immobilised ligand	1 µM	80
CN(c1nccc(-c2cnn3ncccc23)n1)C1CC1	binding	1 µM	81
COc1cnc(Nc2cccc(S(N)(=O)=O)c2)nc1N1CCN(c2ccccc2)C(=O)C1	binding, competition with immobilised ligand	1 µM	96
F[C@@H]1CCN(c2nccc(-c3cnn4ncccc34)n2)C1	binding	1 µM	100
O=C(Nc1c[nH]nc1C(=O)NC1CCNCC1)c1cc(F)cc(F)c1	binding, competition with immobilised ligand	1 µM	84
Cc1cc(NC(=O)c2cccc(S(F)(F)(F)(F)F)c2)cc(-n2ccn3nc(-c4cccnc4)cc23)c1	cell-free assay, competition with immobilised ligand	1 µM	90
N[C@@H]1CCN(c2nccc(-c3cnn4ncccc34)n2)C1	binding	1 µM	97
